Assay [1] deals with splenocytes of HHDII/DR1 mice (T-cell IFNγ response). The experiment in a line: IFNγ ELISpot on splenocytes of peptide-immunized HLA-A2 transgenic. The conditions noted are these: for Modification specificity of IFNγ response (Hcit versus wt peptide): HHDII/DR1 and HHDII mice immunized with long Hcit peptide (figure 2A); for Effect of CD4 or CD8 blocking antibody on IFNγ response, ex vivo: HHDII/DR1 mice immunized with long Hcit peptide, 20 µg/mL anti-CD4 or anti-CD8 (figure 1C); for IFNγ response after immunization with wt peptide: HHDII/DR1 mice, tested against wt or Hcit peptides (figure 2B). The format is in vivo, mouse. A digest of the protocol: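 HHDII/DR1 or HHDII mice get 25 µg peptide s.c. (stock 1 mg/mL in 20% DMSO/PBS) with 5 µg each CpG ODN 1826 and monophosphoryl lipid A in PBS on days 1, 8 and 15. Spleens taken day 21. 5×10^5 splenocytes/well in quadruplicate are restimulated with peptide for 40 h at 37°C, 5% CO2. IFNγ spots are counted automatically and reported as mean spots/million splenocytes per mouse; n=3 per group.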

In assay [2] the test system is HLA-A2 on T2 cells. The experiment in a line: T2 binding assay. The format is cell-based, human. The settings on record: different peptide concentrations; three independent experiments (figure 3C,D). A digest of the protocol:
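T2 cells (2×10^6/mL) are incubated overnight at 37°C with peptide (dilutions prepared at 400, 40 and 4 µg/mL before mixing) and recombinant human β2-microglobulin (prepared at 800 ng/mL). Brefeldin A is added for 1 h before anti-HLA-A2 FITC staining and flow cytometry. Binding is taken as median fluorescence intensity; three independent experiments, two-way ANOVA.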

Assay [3] relates to B16 HHDII melanoma cells. The experiment in a line: In vivo antitumor study, B16 HHDII tumor in HHDII mice. The settings on record: aggressive mouse B16 melanoma model, peptide vaccination. The method in brief:
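HHDII mice receive 5×10^4 B16 HHDII cells s.c. on day 1, then peptide plus CpG/MPLA adjuvant on days 4, 8 and 11. In depletion arms, anti-CD4 (GK1.5) or anti-CD8 (2.43) is given i.p., 500 µg day 4 and 300 µg days 8 and 11. Tumours are checked twice weekly, with euthanasia near 15 mm diameter; n=5–10 per group.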

Regarding “YVTE-Hcit-VLAAVY-Hcit-ALSD [Aldo 204-219Hcit]”, in assay [1], the “Modification specificity of IFNγ response (Hcit versus wt peptide)” value is reported as “strong modification specific responses” and the “Effect of CD4 or CD8 blocking antibody on IFNγ response, ex vivo” value is listed as “not affected by either of the blocking antibody”.
On to VLAAVY-Hcit-AL [Aldo 209-217Hcit], for which, in assay [2], the “HLA-A2 binding affinity of Hcit peptide compared with corresponding wt peptide” value is “higher binding affinity”. In assay [1] (HHDII/DR1 mice immunized with Aldo 204-219Hcit or Cyk8 112-132Hcit (figure 2C)), the “IFNγ response to short peptide in mice immunized with the long Hcit peptide” value is “strong responses”. In addition, the survival entry in assay [3] is “at least 50%”.
Consider “LEQQN-Hcit-MLET- Hcit-WSLLQQQ- Hcit-T [Cyk8 112-132Hcit]”, for which, in assay [1], the “Modification specificity of IFNγ response (Hcit versus wt peptide)” value is given as “strong modification specific responses” and the “Effect of CD4 or CD8 blocking antibody on IFNγ response, ex vivo” value is given as “either anti-CD8 or anti-CD4 antibody significantly reduced the immune response”.
With “Aldo 204–219wt: wild type (native) long aldolase A peptide (YVTEKVLAAVYKALSD; UniProt P04075 204-219, looked up, fragment)”, the “IFNγ response after immunization with wt peptide” value in assay [1] is “failed to stimulate detectable IFNγ immune responses”.
With “Cyk8 112–132wt: wild type (native) long cytokeratin 8 peptide (LEQQNKMLETKWSLLQQQKTA; UniProt P05787 112-132, looked up, fragment)”, the “IFNγ response after immunization with wt peptide” value in assay [1] is “failed to stimulate detectable IFNγ immune responses”.

For the origin of these results see article PMC10603355 (Journal for Immunotherapy of Cancer, 2023).
